# This is a sample that favours compounds with a hit; in the whole collection about 6.7% have one here.
# CSC inhib: blocks cancer stem cells; cancer stem cell-like cells viability, luminescence; inhibition, % at 7.5 µM; 300,000 tested, 1.1% active; AID 2717; in the data active means inhibition above about 75%; tested in HMLE shEcad cells
# Beta apoptosis: beta cell apoptosis inhibition | protection from apoptosis, % (no concentration beside the values) | INS-1E cytokine-induced death, ATP luminescence, 48 h; percent of positive-control rescue, neutral wells zero | AID 435005 | 300,000 tested, 0.8% active;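 active means Every replicate reaches about 75%, or at least half do and their mean reaches it too, limit read from the data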;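 further: 0% = cytokine-treated negative control wells and 100% = positive control rescue; higher means more ATP so stronger rescue from cytokine killing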
# NR3A LBD binder: NR3A (human) ligand-binding domain modulation; Tm shift relative to glycine control, % at 25 µM; 340,000 tested, 2.5% active; NR3A LBD differential scanning fluorimetry, Tm shift; 0% = protein alone, 100% = glycine-bound protein;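 active means melting temperature shift of at least 10% of the positive control shift, at one fixed dose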
# T cruzi inh: blocks replication of Trypanosoma cruzi. AID 1885. inhibition, % (no concentration beside the values). 300,000 tested, 1.4% active. T. cruzi beta-gal in NIH3T3, luminescence, 90 h;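 active means mean inhibition across valid replicates above about 55%, limit read from the data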;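 further: signal also drops with host cell toxicity which is not excluded here; 0% = plate median of DMSO wells and 100% = zero luminescence signal; higher percent means less beta-gal luminescence so fewer parasites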
#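 System – NIH/3T3 host cells with β-galactosidase reporter T. cruzi · Doses – single 50 nL compound addition per well in DMSO · Reagent – 5000 T. cruzi trypomastigotes/well · Medium – Low-serum DMEM with 2% FBS · Timing – ≥90 h infection period, 3 h prior cell attachment · Evaluation – parasite load inhibition, % · Technique – GalScreen luminescence, 60 min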
# PREPL inhibitor: human PREPL enzyme inhibition; recombinant PREPL, fluorescence polarization activity-based probe; inhibition, % at 5.96 µM; 320,000 tested, 0.68% active; in the data active means inhibition above about 43%;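 further: 0% = enzyme with DMSO and 100% = wells lacking enzyme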
# Target sequence (Q4J6C6 whole entry, looked up): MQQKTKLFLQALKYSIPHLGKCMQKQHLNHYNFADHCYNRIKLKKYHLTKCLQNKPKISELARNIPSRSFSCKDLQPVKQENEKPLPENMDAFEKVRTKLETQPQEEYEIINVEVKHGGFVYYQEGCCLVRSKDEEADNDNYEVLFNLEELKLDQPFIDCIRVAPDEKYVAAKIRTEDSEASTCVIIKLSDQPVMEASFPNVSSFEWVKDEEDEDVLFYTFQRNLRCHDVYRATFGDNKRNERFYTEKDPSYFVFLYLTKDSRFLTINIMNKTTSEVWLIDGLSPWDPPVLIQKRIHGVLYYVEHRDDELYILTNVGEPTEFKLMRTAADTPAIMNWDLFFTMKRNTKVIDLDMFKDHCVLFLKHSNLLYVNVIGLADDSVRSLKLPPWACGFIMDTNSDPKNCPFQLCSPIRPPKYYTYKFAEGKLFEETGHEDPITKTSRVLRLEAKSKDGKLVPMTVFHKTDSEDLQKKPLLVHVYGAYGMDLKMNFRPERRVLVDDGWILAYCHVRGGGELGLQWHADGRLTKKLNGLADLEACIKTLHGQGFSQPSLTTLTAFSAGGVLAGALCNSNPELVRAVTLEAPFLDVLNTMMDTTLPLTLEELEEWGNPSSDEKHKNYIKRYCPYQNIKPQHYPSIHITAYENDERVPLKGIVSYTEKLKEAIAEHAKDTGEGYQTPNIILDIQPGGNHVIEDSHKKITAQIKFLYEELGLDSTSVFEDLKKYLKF
# CHOP inh: blocks CHOP induction under ER stress; AID 2732; CHO-K1 CHOP-promoter luciferase, tunicamycin-induced, 15-18 h; inhibition, % at 10 µM; 220,000 tested, 3.8% active;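 active means compounds that reduced the stress-induced luciferase reporter signal by more than about 70% of percent inhibition, limit read from the data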;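 further: 0% = tunicamycin plus vehicle and 100% = wells without tunicamycin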
# Starred values were filed as active, the others as inactive; x = not tested or not shown.
SMILES,CSC inhib,Beta apoptosis,NR3A LBD binder,T cruzi inh,PREPL inhibitor,CHOP inh
CCOC(=O)CSC1=NC(=O)/C(=C/c2ccc(Br)cc2)S1,27,-10,-15,2,-6,102*
Cc1ccc(/C=N/Nc2cccc3cccnc23)c(O)c1,x,8,10*,6,18,21
COc1ccc(C(=O)Nc2nc3ccc(OC)cc3s2)cc1,-3,8,32*,-9,x,x
COc1ccc(NCC(=O)NN=C2CCS(=O)(=O)c3ccc(F)cc32)cc1,-13,-6,0,x,7,x
CC(=O)Nc1ccc(NC(=O)C(Sc2ccccc2)c2ccccc2)cc1 (stereo unspecified),3,6,-5,11,-10,18
CCN1C/C(=C\c2cccc([N+](=O)[O-])c2)C(=O)/C(=C/c2cccc([N+](=O)[O-])c2)C1,x,x,-2,x,x,108*
O=C(NN=C1CCCC1)c1ccccc1OCc1ccc(Cl)cc1,-4,x,0,30,-20,5
O=C(O)c1ccc(NC2=C(Cl)C(=O)c3ccccc3C2=O)cc1,102*,14,-2,55*,14,34
CC(C)c1nc(SCC(=O)c2ccc(F)cc2)c2ccccc2n1,31,-8,0,15,-3,84*
Cn1cc(Cl)c(C(=O)Nc2cccc(Cl)c2Cl)n1,5,-1,0,13,4,75*
CN(C)S(=O)(=O)Oc1ccsc1C(=O)Nc1cccc(Cl)c1Cl,4,0,-13,62*,4,54
COc1ccc(NC(=O)CN(C)C(=O)c2cc(-c3ccc(Cl)cc3)nc3ccccc23)cc1,36,2,14*,13,-6,x
COc1cc(C)ccc1OCc1cc(C(=O)NCCN2CCOCC2)no1,-7,-2,3,-5,1,x
CCCN(CCC)Cc1c(C(=O)OCC)nnn1-c1nonc1N,-17,-6,1,-3,-8,86*
Cc1cc(C)c2c(=O)n(CC(=O)Nc3cccc(Cl)c3C)sc2n1,-2,-7,3,58*,3,-26
O=C(NN1CCOCC1)c1ccc(Cl)s1,2,2,-1,4,9,-20
CCCNC(=O)c1ccc(N2CCC3(CC2)CC(c2ccccc2)=NO3)c(NC(=O)c2ccccc2)c1,14,24,4,45,7,x
N#Cc1ccccc1NC(=O)CC1c2ccccc2Oc2ccccc21,x,9,13*,0,-2,14
CN(Cc1c(C(=O)N/N=C/c2ccccc2)nnn1-c1nonc1N)c1ccccc1,-9,-3,19*,2,3,x
COc1cc2c(cc1OC)CN(C(=O)COc1ccc(C)c(C)c1)CC2,0,-1,0,56*,0,34
Cc1ccc(S(=O)(=O)N2CCN(C(=O)C3CSC4(C)CCC(=O)N34)CC2)cc1C (stereo unspecified),13,0,0,13,-6,x
CC(C)COCc1ccc(O)c2ncccc12,10,89*,-2,52,4,64
COc1ccc(-c2ccc(OC)c([C@H]3[C@@H]4C=CCC[C@@]4(C)C(=O)N3Cc3ccccc3)c2)cc1OC,28,5,2,13,8,10
O=c1c2c(c(-c3ccccc3)nn1Cc1ccccc1)CCCC2,-1,2,-4,7,0,x
Cc1cccc(N(C)S(=O)(=O)c2cccc3nsnc23)c1,1,-3,1,5,0,94*
SMILES,CSC inhib,Beta apoptosis,NR3A LBD binder,T cruzi inh,PREPL inhibitor,CHOP inh
COCCN1CCN(C(=O)C2CCC(=O)N(CCc3cccc(F)c3)C2)CC1 (stereo unspecified),-11,-24,-1,-12,-1,x
CCOc1ccc(N=C2NC(=O)CS2)cc1,-7,-3,-2,3,-5,x
COc1ccc(S(=O)(=O)NCC2CCCN(Cc3cn(C)nc3C)C2)cc1 (stereo unspecified),17,-3,1,-6,1,x
CCOc1ncccc1C(=O)NNC(=O)c1cccc(S(=O)(=O)Nc2ccc(OC)cc2)c1,1,7,-2,5,0,x
COc1ccc(N(CC(=O)Nc2ccccc2F)S(=O)(=O)c2ccc(OC)c(OC)c2)cc1,-11,x,1,-5,-52,x
O=C(Nc1ccncc1)c1cc(S(=O)(=O)N2CCOCC2)ccc1Cl,x,-1,0,3,-1,x
O=[N+]([O-])c1ccccc1CN1CCN(Cc2c[nH]c3ccccc23)CC1,-7,116*,0,6,5,-77
COc1ccccc1CCNC(=O)c1nccnc1C(=O)O,-10,-6,-1,7,0,x
O=C(NCCc1c[nH]c2ccccc12)c1ccc2nc[nH]c2c1,12,x,27*,-11,14,x
CCN(CC)c1nc(C#N)nc(N(CC)CC)n1,x,x,1,7,x,79*
Cc1c(C)[n+](=O)c(C)c(C)n1[O-],x,x,3,x,x,x
COc1ccc(CN(C)C(C)C(=O)Nc2ccc(S(=O)(=O)N3CCCCC3)cc2)c(OC)c1 (stereo unspecified),0,-12,1,x,-3,x
Cc1cccc(NC(=S)N=Nc2c(O)[nH]c3ccccc23)c1,7,48,8,64*,29,87*
COC(CNS(=O)(=O)c1ccc(S(=O)(=O)NC2CC2)cc1)OC,-1,2,1,-4,x,x
COc1ccc(-c2cc(O)cc(O)c2)cc1,x,-5,11*,-15,-2,9
O=C(/C=C/c1ccccc1)c1ccc2c(c1)OCO2,9,0,0,12,-10,-104
COc1ccc(C2=NOC(C(=O)NCc3ccco3)C2)cc1 (stereo unspecified),x,5,11*,-58,3,0
CCCc1ccc2oc(C(=O)N3CCN(C4CCS(=O)(=O)C4)CC3)c(C)c2c1 (stereo unspecified),10,1,-3,-22,7,x
CCn1c(=O)c([N+](=O)[O-])c(NCCc2ccccc2)c2ccccc21,-10,16,-15,51,20,37
Cc1cc(Br)ccc1NC(=O)CN(C)C(=O)C1=COCCO1,-11,-5,0,x,12,x
Cc1ccc(NC(=O)Cn2nnc(C(=O)NCc3ccc(Cl)cc3)c2N)cc1F,-12,-4,13*,-30,-3,x
CC(/C=C1\SC(=S)N(NC(=O)c2ccc(C)cc2)C1=O)=C\c1ccccc1,13,x,3,-3,-16,46
Cc1nn2c(NCc3ccccn3)cc(C(C)(C)C)nc2c1-c1ccccc1,14,24,-3,57*,-3,-33

# Screening data deposited in PubChem by several laboratories.
